Experiment [1] in a line: Displacement of [3H]strychnine from strychnine-sensitive glycine receptor in rat spinal cord. On the technique in general: Loss of bound radioactivity is the signal in a displacement assay; it reports binding, not function.
Experiment [2] deals with GABA-A receptor; anion channel. The experiment can be described thus: Displacement of [3H]muscimol from GABA-A receptor in Sprague-Dawley rat cerebral cortex. Format: tissue-based. An outline of the steps: (§1)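 Synaptic membranes from adult rat tissue (cerebral cortex or spinal cord–brainstem) incubated with 5 nM [3H]muscimol plus increasing competitor concentrations in 50 mM Tris-citrate, pH 7.1, 30 min at 4 °C. Bound ligand separated by rapid filtration through glass fiber filters, three washes with ice-cold buffer, scintillation counting. Nonspecific binding defined with 200 µM unlabeled GABA. Mean of three experiments in triplicate.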

For experiment [3], the target named is GABA-A receptor; anion channel. The experiment can be described thus: Displacement of [3H]muscimol from GABA-A receptor in Sprague-Dawley rat spinal cord. Format: protein-complex assay. The essentials:
as §1

As a reminder, the IC50 is the concentration needed to halve the response being measured. Higher therefore signals weaker potency in that assay.

For the molecule `COc1c(N)cc2c(c1OC)-c1ccc(SC)c(=O)cc1[C@@H](NC(C)=O)CC2`, the concentration for half-maximal inhibition (IC50) in experiment [1] came out at 39.9 µM; in experiment [2], 5.4 µM; in experiment [3] it was 1.9 µM.

With `COc1c(N[C@H]2O[C@@H](C)[C@H](O)[C@@H](O)[C@H]2O)cc2c(c1OC)-c1ccc(SC)c(=O)cc1[C@@H](NC(C)=O)CC2`, the IC50 in experiment [1] is 4.6 µM; in experiment [2], greater than 100 µM; in experiment [3] it was 3.8 µM.

On to `COc1c(NC2OC[C@@H](O)[C@H](O)[C@H]2O)cc2c(c1OC)-c1ccc(SC)c(=O)cc1[C@@H](NC(C)=O)CC2` (some centres undefined), for which the IC50 in experiment [1] was determined as 3.3 µM; in experiment [2], 7 µM; in experiment [3], 3.3 µM.

`COc1c(N[C@@H]2O[C@@H](C)[C@@H](O)[C@@H](O)[C@@H]2O)cc2c(c1OC)-c1ccc(SC)c(=O)cc1[C@@H](NC(C)=O)CC2`: the IC50 came to 4.2 µM in experiment [1], 10.5 µM in experiment [2] and 5.9 µM in experiment [3].

On to `COc1c(N[C@@H]2O[C@H](CO)[C@@H](O)[C@H](O)[C@@H]2O)cc2c(c1OC)-c1ccc(SC)c(=O)cc1[C@@H](NC(C)=O)CC2`, for which the results for the IC50 in experiment [1], in experiment [2] and in experiment [3] were 13.1 µM, greater than 100 µM and 11.3 µM, respectively.

As for `COc1c(NC2OC[C@@H](O)[C@H](O)[C@@H]2O)cc2c(c1OC)-c1ccc(SC)c(=O)cc1[C@@H](NC(C)=O)CC2` (some centres undefined), the IC50 in experiment [1] amounted to 4.1 µM; in experiment [2] it was 9.7 µM; in experiment [3] it was 4 µM.

Consider `COc1c(NC2OC[C@@H](O)[C@@H](O)[C@@H]2O)cc2c(c1OC)-c1ccc(SC)c(=O)cc1[C@@H](NC(C)=O)CC2` (some centres undefined), for which the IC50 in experiment [1] came out at 8.6 µM; in experiment [2] it was 17.7 µM; in experiment [3] it was 10.5 µM.

Consider `COc1c(NC2O[C@H](CO)[C@@H](O)[C@H](O)[C@H]2O)cc2c(c1OC)-c1ccc(SC)c(=O)cc1[C@@H](NC(C)=O)CC2` (some centres undefined), for which the IC50 in experiment [1] is 10.6 µM; in experiment [2], 18 µM; in experiment [3], 11.3 µM.

The molecule `NCC(=O)O` [GLYCINE] gave an IC50 in experiment [1] of 15.8 µM.

In the case of `O=C1C[C@@H]2OCC=C3CN4CC[C@]56c7ccccc7N1[C@H]5[C@H]2[C@H]3C[C@H]46` [STRYCHNINE], the IC50 in experiment [1] was 0.014 µM.

In the case of `COc1c(O[C@@H]2O[C@H](CO)[C@@H](O)[C@H](O)[C@H]2O)cc2c(c1OC)-c1ccc(SC)c(=O)cc1[C@@H](NC(C)=O)CC2` [THIOCOLCHICOSIDE], the IC50 in experiment [1] amounted to 1.5 µM; in experiment [2] it was 3.4 µM; in experiment [3] it was 1.9 µM.
